From ChEMBL document CHEMBL1132976, “Biarylcarbamoylindolines are novel and selective 5-HT(2C) receptor inverse agonists: identification of 5-methyl-1-[[2-[(2-methyl-3-pyridyl)oxy]- 5-pyridyl]carbamoyl]-6-trifluoromethylindoline (SB-243213) as a potential antidepressant/anxiolytic agent” (J Med Chem, 2000)
The source made the active and inactive calls. No cut-off for these calls is given here.

Key:
[1] = molecular target: T1, 5-hydroxytryptamine receptor 2A (Homo sapiens, UniProt P28223); assay: Binding affinity towards human cloned 5-hydroxytryptamine receptor 2A in HEK293 cells, using [3H]ketanserin as radioligand.; assay type: cell-based
In short: (§1)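 Competition binding at human cloned receptors expressed in HEK 293 cells. Radioligands: [3H]ketanserin for 5-HT2A, [3H]5-HT for 5-HT2B, [3H]mesulergine for 5-HT2C. Values are pKi, given as the mean of at least two determinations, each within 0.2 log unit of the mean.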

Rattus norvegicus [2] = assay: Dose required to reverse mCPP induced hypolocomotion in rats after oral administration; assay type: functional
In short: (§2)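 Rat hypolocomotion model. The test compound was given orally, and mCPP was given at 7 mg/kg ip 30 min before the test. ID50 (mg/kg po) is the dose that reverses mCPP-induced hypolocomotion by 50%.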

[3] = molecular target: T2, 5-hydroxytryptamine receptor 2B (Homo sapiens, UniProt P41595); assay: Displacement of [3H]5-HT from human 5-hydroxytryptamine 2B receptor expressed in HEK293 cells; assay type: cell-based; in short: as §1
Cytochrome P450 1A2 [4] = molecular target: T3, Cytochrome P450 1A2 (Homo sapiens, UniProt P05177); assay: Inhibition of heterologously expressed human cytochrome P450 1A2.; assay type: ADME
T3 sequence (P05177 whole entry): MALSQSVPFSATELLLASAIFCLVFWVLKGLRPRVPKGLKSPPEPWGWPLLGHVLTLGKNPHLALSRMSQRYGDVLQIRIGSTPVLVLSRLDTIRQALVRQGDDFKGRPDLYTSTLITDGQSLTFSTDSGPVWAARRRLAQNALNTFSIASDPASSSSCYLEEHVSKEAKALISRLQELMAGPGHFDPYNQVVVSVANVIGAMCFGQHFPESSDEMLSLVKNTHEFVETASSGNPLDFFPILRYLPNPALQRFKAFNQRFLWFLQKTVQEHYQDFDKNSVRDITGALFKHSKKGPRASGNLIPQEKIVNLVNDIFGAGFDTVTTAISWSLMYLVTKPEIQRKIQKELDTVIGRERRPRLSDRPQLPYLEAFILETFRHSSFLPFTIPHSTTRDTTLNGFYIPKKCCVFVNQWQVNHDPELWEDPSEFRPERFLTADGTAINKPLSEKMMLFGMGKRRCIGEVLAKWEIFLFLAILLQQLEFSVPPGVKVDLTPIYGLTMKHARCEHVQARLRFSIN
In short: (§3)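 Heterologously expressed human CYP1A2 in an isoform-selective assay. Substrate: caffeine N3-demethylation at 500 µM, at the substrate Km.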

[5] = molecular target: T4, 5-hydroxytryptamine receptor 2C (Homo sapiens, UniProt P28335); assay: Binding affinity towards human cloned 5-hydroxytryptamine receptor 2C in HEK293 cells, using [3H]mesulergine as radioligand.; assay type: cell-based; in short: as §1
T4 sequence (P28335 whole entry): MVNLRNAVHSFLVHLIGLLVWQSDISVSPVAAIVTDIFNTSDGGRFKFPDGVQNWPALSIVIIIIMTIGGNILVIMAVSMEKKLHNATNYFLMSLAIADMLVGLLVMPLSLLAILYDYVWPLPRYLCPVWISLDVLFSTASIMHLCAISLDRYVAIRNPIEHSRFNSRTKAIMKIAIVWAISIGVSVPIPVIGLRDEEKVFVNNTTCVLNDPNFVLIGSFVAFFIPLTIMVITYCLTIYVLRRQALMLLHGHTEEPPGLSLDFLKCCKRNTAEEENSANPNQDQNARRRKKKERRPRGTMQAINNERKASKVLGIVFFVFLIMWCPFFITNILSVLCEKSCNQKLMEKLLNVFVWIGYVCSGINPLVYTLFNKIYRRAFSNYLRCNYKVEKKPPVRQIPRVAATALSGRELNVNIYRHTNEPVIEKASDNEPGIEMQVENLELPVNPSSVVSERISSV

[6] = molecular target: Serotonin 2 receptors; 5-HT2a & 5-HT2c (Homo sapiens) (UniProt P28223+P28335); assay: Selectivity index determined from binding affinities of 5-HT2C and 5-HT2A.; assay type: protein assay
[7] = molecular target: Serotonin receptor (2b and 2c) (Homo sapiens) (UniProt P41595+P28335); assay: Selectivity index determined from the binding affinities of 5-HT2C and 5-HT2B.; assay type: protein assay
Rattus norvegicus [8] = assay: Dose required to reverse mCPP induced hypolocomotion in rats after oral administration; NA=inactive; assay type: functional, organism-based; in short: as §2
Rattus norvegicus [9] = assay: Dose required to reverse mCPP induced hypolocomotion in rats after oral administration; IA=inactive; assay type: functional, organism-based; in short: as §2
[10] = molecular target: T2, 5-hydroxytryptamine receptor 2B; assay: Binding affinities towards human cloned 5-hydroxytryptamine 2B receptor in HEK293 cells using [3H]5-HT as radioligand.; assay type: cell-based; in short: as §1
[11] = molecular target: T5, 5-hydroxytryptamine receptor 2C (Homo sapiens) (UniProt P28335); assay: Displacement of [3H]mesulergine from human 5-hydroxytryptamine 2C receptor expressed in HEK293 cells; compound insoluble; assay type: cell-based; in short: as §1
T5 sequence (whole entry): T4 sequence (P28335 whole entry)

[12] = molecular target: T2, 5-hydroxytryptamine receptor 2B; assay: Displacement of [3H]5-HT from human 5-hydroxytryptamine 2B receptor expressed in HEK293 cells; compound is insoluble; assay type: cell-based; in short: as §1
[13] = molecular target: T1, 5-hydroxytryptamine receptor 2A; assay: Displacement of [3H]ketanserin from human 5-hydroxytryptamine 2A receptor expressed in HEK293 cells; compound is insoluble; assay type: cell-based; in short: as §1
Cytochrome P450 2D6 = Cytochrome P450 2D6 (Homo sapiens, UniProt P10635); assay: Inhibition of heterologously expressed human cytochrome P450 2D6; assay type: ADME
Cytochrome P450 2C9 = Cytochrome P450 2C9 (Homo sapiens, UniProt P11712); assay: Inhibition of heterologously expressed human cytochrome P450 2C9; assay type: ADME
Cytochrome P450 2C19 = Cytochrome P450 2C19 (Homo sapiens, UniProt P33261); assay: Inhibition of heterologously expressed human cytochrome P450 2C19; assay type: ADME
Cytochrome P450 3A4 = Cytochrome P450 3A4 (Homo sapiens, UniProt P08684); assay: Inhibition of heterologously expressed human cytochrome P450 3A4; assay type: ADME
Rattus norvegicus [14] = assay: Dose required to reverse mCPP induced hypolocomotion in rat after oral administration.; assay type: functional; settings: read-out: ID50 (the source's name); in short: as §2
Cytochrome P450 1A2 [15] = molecular target: T3, Cytochrome P450 1A2; assay: Inhibition of heterologously expressed human cytochrome P450 1A2; assay type: ADME; in short: as §3

T2 sequence (P41595 whole entry): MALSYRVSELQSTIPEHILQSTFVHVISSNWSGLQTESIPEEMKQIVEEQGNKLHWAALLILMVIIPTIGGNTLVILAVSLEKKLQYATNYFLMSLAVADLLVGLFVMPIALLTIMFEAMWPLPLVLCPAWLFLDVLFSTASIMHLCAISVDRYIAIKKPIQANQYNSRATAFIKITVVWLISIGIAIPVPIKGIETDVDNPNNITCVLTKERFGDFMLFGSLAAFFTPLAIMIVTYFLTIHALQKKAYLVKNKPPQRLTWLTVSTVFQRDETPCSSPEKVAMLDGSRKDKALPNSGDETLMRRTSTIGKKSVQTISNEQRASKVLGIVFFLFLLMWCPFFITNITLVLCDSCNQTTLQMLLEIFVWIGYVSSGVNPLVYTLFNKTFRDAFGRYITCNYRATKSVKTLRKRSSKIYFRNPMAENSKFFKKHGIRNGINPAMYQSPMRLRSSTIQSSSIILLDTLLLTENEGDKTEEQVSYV
Chain of Serotonin 2 receptors; 5-HT2a & 5-HT2c (Homo sapiens) (P28223 whole entry, looked up, one chain of several): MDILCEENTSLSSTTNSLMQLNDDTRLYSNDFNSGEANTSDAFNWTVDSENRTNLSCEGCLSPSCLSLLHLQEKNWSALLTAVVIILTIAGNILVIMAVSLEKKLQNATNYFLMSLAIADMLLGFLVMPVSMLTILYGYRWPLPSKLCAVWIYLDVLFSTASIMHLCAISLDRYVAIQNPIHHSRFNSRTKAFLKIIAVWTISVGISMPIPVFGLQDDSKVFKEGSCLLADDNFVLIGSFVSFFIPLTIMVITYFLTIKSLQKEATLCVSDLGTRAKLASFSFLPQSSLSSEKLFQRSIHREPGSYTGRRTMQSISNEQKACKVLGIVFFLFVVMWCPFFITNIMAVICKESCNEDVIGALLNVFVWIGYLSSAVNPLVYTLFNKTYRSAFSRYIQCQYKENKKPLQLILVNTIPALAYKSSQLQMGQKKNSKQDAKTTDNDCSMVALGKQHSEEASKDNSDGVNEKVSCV
T1 sequence (P28223 whole entry): as the sequence (P28223 whole entry, looked up, one chain of several) above
Chain of Cytochrome P450 2C19 (P33261 whole entry): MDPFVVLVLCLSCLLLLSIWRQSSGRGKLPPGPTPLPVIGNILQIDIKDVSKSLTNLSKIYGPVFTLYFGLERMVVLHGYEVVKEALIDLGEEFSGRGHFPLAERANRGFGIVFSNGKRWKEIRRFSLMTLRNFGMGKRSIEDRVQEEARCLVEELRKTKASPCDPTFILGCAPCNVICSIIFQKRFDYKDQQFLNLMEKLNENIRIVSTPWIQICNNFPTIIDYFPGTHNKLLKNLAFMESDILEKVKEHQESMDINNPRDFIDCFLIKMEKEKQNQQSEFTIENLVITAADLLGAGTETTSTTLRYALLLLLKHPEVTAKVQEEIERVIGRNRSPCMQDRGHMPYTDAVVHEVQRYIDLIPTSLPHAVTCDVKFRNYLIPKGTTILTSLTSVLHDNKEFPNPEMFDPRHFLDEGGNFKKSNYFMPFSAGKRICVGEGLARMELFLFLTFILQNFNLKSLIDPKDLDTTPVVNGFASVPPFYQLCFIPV
Chain of Cytochrome P450 3A4 (P08684 whole entry): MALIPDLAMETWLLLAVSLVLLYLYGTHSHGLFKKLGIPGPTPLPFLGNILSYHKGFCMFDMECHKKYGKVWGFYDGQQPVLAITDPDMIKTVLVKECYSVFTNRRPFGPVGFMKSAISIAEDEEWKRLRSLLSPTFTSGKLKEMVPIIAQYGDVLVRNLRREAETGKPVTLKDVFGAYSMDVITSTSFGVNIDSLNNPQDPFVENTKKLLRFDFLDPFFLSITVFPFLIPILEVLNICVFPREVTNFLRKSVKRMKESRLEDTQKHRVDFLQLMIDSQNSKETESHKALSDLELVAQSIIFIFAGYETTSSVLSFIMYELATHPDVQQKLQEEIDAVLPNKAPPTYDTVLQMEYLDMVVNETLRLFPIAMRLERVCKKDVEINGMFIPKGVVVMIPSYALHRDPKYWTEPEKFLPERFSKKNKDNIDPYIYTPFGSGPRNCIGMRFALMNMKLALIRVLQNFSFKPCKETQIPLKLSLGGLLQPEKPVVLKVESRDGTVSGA
Chain of Cytochrome P450 2D6 (P10635 whole entry): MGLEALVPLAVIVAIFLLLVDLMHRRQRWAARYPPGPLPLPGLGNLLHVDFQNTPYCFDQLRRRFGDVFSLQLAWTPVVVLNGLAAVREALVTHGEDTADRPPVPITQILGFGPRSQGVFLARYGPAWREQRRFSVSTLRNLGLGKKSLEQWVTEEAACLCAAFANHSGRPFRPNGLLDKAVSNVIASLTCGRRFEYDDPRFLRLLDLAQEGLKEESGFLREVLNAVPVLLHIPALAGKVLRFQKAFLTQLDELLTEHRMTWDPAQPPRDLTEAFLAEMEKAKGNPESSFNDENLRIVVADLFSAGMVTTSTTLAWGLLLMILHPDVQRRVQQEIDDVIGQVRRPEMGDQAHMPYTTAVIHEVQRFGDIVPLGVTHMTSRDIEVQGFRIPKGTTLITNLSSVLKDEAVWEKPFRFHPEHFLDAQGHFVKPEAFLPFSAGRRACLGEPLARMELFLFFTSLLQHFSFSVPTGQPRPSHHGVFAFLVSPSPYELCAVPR
Chain of Cytochrome P450 2C9 (P11712 whole entry): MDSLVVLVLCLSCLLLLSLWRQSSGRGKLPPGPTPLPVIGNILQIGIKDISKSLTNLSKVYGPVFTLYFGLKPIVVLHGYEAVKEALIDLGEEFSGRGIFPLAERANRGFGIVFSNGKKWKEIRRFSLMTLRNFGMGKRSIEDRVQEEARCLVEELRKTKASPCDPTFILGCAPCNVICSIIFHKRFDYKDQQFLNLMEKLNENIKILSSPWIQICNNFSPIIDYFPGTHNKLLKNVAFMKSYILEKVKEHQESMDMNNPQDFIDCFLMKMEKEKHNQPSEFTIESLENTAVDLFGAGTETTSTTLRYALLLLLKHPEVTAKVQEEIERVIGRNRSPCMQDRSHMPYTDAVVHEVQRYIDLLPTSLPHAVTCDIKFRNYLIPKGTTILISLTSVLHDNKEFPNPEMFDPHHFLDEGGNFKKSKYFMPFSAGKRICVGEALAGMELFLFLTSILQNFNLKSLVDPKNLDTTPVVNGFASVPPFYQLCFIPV

SMILES | Ki [1] [nM] | ED50 (Rattus norvegicus [2]) [mg/kg] | Ki [3] [nM] | IC50 (Cytochrome P450 1A2 [4]) [nM] | Ki [5] [nM] | Selectivity [6] | Selectivity [7] | ED50 (Rattus norvegicus [8]) | ED50 (Rattus norvegicus [9]) | Ki [10] [nM] | Log Ki [11] | Log Ki [12] | Log Ki [13] | IC50 (Cytochrome P450 2D6) [nM] | IC50 (Cytochrome P450 2C9) [nM] | IC50 (Cytochrome P450 2C19) [nM] | IC50 (Cytochrome P450 3A4) [nM] | ED50 (Rattus norvegicus [14]) [mg/kg] | IC50 (Cytochrome P450 1A2 [15]) [nM]
COc1cc2c(cc1C(F)(F)F)N(C(=O)Nc1cncc(-c3cnccc3C)c1)CC2 | 100 | 5 | 6.31 | 200 | 0.398 | 250 | 15 |  |  |  |  |  |  |  |  |  |  |  | 
COc1cc2c(cc1C(F)(F)F)N(C(=O)Nc1ccc(-c3cccnc3)nc1)CC2 | > 10000 |  | 10 | 7000 | 5.01 | > 2000 | 2 | inactive |  |  |  |  |  |  |  |  |  |  | 
COc1cc2c(cc1C(F)(F)F)N(C(=O)Nc1ccc(C(C)(C)C)c(-c3cccnc3)c1)CC2 | 1000 |  |  |  | 3.16 | 320 | 13 |  | inactive | 39.8 |  |  |  |  |  |  |  |  | 
COc1cc2c(cc1C(F)(F)F)N(C(=O)Nc1ccc(-c3ccccc3)nc1)CC2 |  |  |  |  |  |  |  |  |  |  | Insoluble | Insoluble | Insoluble |  |  |  |  |  | 
COc1cc2c(cc1C(F)(F)F)N(C(=O)Nc1cc(F)cc(-c3cccnc3)c1)CC2 | 126 |  |  | 28000 | 1 | 130 | 10 |  |  | 10 |  |  |  | 21000 | 82000 | > 100000 | 9000 | 0.7 | 
Cc1cc2c(cc1C(F)(F)F)N(C(=O)Nc1ccc(Oc3cccnc3C)nc1)CC2 [SB-243213] | 158 |  |  |  | 1 | 160 | 100 |  |  | 100 |  |  |  | > 100000 | 23000 | > 100000 | > 100000 | 0.7 | > 100000
